Data reported in ChEMBL document CHEMBL4270599, “Synthesis of a 3'-C-ethynyl-β-d-ribofuranose purine nucleoside library: Discovery of C7-deazapurine analogs as potent antiproliferative nucleosides” (Eur J Med Chem, 2018).

Key:
[1] = Cytotoxicity against HELF cells assessed as alteration of cell morphology by microscopic analysis; type: cell-based; conditions: human
In short: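 Uninfected Hel fibroblast cultures exposed to compound alongside antiviral assays. Minimal cytotoxic concentration (MCC) is the concentration giving microscopically visible alteration of normal cell morphology.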

Human alphaherpesvirus 3 [2] = assay: Antiviral activity against thymidine kinase-deficient Varicella Zoster virus Oka strain infected in HELF cells assessed as inhibition of virus-induced plaque formation; type: functional, organism-based; conditions: Human alphaherpesvirus 3, strain Oka vaccine
In short: (§1)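 Confluent human embryonic lung fibroblast monolayers in 96-well plates were infected with 100 CCID50 of virus or, for VZV, 20 PFU, in the presence of varying compound concentrations. For HCMV/VZV-type assays, residual virus was removed after 1–2 h before compound addition. Cytopathicity or plaque formation was scored once complete in untreated infected controls. Highest concentration tested was 100 μM.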

Human betaherpesvirus 5 [3] = assay: Antiviral activity against Human cytomegalovirus AD169 strain infected in HELF cells assessed as inhibition of virus-induced cytopathogenicity; type: functional, organism-based; conditions: Human betaherpesvirus 5, AD169, HELF
In short: (§2)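 Confluent human embryonic lung fibroblasts in 96-well plates inoculated with 100 CCID₅₀ HCMV. Residual virus removed after 1–2 h, then cultures incubated with varying compound concentrations. Cytopathicity scored once complete in untreated infected controls. EC₅₀ is the concentration reducing virus-induced cytopathicity by 50%.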

CCRF-CEM = assay: Antiproliferative activity against human CEM cells after 72 hrs by Coulter counter method; type: functional, cell-based
In short: (§3)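 Cell count assay in 96-well microtiter plates; (5–7.5) × 10⁴ tumor cells per well plus test compound. Cells proliferated at 37 °C in humidified CO₂-controlled atmosphere, 48 h for murine leukemia L1210, 72 h for human lymphocytic CEM and cervix carcinoma HeLa. Counted by Coulter counter; IC₅₀ is the concentration that inhibits proliferation by 50%.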

L1210 = assay: Antiproliferative activity against mouse L1210 cells after 48 hrs by Coulter counter method; type: functional, cell-based; conditions: L1210, 48 h; in short: as §3
Human alphaherpesvirus 3 [4] = assay: Antiviral activity against thymidine kinase-deficient Varicella Zoster virus 07-1 strain infected in HELF cells assessed as inhibition of virus-induced plaque formation; type: functional, organism-based; conditions: Human alphaherpesvirus 3, 07-1, HELF; in short: as §1
HeLa = assay: Antiproliferative activity against human HeLa cells after 72 hrs by Coulter counter method; type: functional, cell-based; in short: as §3
Human betaherpesvirus 5 [5] = assay: Antiviral activity against Human cytomegalovirus Davis strain infected in HELF cells assessed as inhibition of virus-induced cytopathogenicity; type: functional, organism-based; conditions: Human betaherpesvirus 5, Davis; in short: as §2
Human alphaherpesvirus 2 = assay: Antiviral activity against Human herpesvirus 2 G strain infected in HELF cells assessed as inhibition of virus-induced cytopathogenicity; type: functional, organism-based; conditions: Human alphaherpesvirus 2, strain G
In short: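 Confluent Hel fibroblast cultures in 96-well plates inoculated with 100 CCID₅₀ virus in presence of varying compound concentrations. Cytopathicity recorded once complete in untreated virus-infected controls. EC₅₀ is the concentration reducing virus-induced cytopathogenicity by 50%; compounds tested up to 100 μM.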

Human alphaherpesvirus 1 [6] = assay: Antiviral activity against thymidine kinase-deficient acyclovir-resistant Human herpesvirus 1 KOS strain infected in HELF cells assessed as inhibition of virus-induced cytopathogenicity; type: functional, organism-based; conditions: Human alphaherpesvirus 1, KOS; in short: as §1
Human alphaherpesvirus 1 [7] = assay: Antiviral activity against Human herpesvirus 1 KOS strain infected in HELF cells assessed as inhibition of virus-induced cytopathogenicity; type: functional, organism-based; conditions: Human alphaherpesvirus 1, KOS; in short: as §1
[8] = Cytotoxicity against HELF cells after by Coulter counter method; type: cell-based; conditions: human
In short: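 Hel fibroblast proliferation measured by Coulter Counter cell count in presence of compound. CC₅₀ is the concentration (μM) reducing cell proliferation by 50%.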

| Structure (SMILES) | MCC [1] [µM] | EC50 (Human alphaherpesvirus 3 [2]) [µM] | EC50 (Human betaherpesvirus 5 [3]) [µM] | IC50 (CCRF-CEM) [µM] | IC50 (L1210) [µM] | EC50 (Human alphaherpesvirus 3 [4]) [µM] | IC50 (HeLa) [µM] | EC50 (Human betaherpesvirus 5 [5]) [µM] | EC50 (Human alphaherpesvirus 2) [µM] | EC50 (Human alphaherpesvirus 1 [6]) [µM] | EC50 (Human alphaherpesvirus 1 [7]) [µM] | CC50 [8] [µM] | CC50 ([8]; HELF cells) [µM] |
| --- | --- | --- | --- | --- | --- | --- | --- | --- | --- | --- | --- | --- | --- |
| C#C[C@@]1(O)[C@@H](CO)O[C@@H](n2cc(Cl)c3c(N)ccnc32)[C@@H]1O | ≥ 100 | > 100 | > 100 | 5.4 | 0.98 | 17.5 | 1.7 | 20 | – | – | – | – | – |
| C#Cc1cn([C@@H]2O[C@H](CO)[C@](O)(C#C)[C@H]2O)c2ncnc(N)c12 | – | – | – | 63 | 159 | – | 114 | – | – | – | – | – | – |
| C#C[C@@]1(O)[C@@H](CO)O[C@@H](n2cc(I)c3c(Cl)ccnc32)[C@@H]1O | 20 to 100 | 9.82 | 2.31 | 0.26 | 20 | 8.26 | 1.1 | 0.66 | > 100 | > 100 | > 100 | 0.16 | – |
| C#C[C@@]1(O)[C@@H](CO)O[C@@H](n2cc(Cl)c3c(Cl)ccnc32)[C@@H]1O | 20 to 100 | 16.6 | 0.51 | 1.3 | 75 | 3.06 | 6.3 | 0.53 | > 100 | 10.6 | 16.3 | 5.25 | – |
| Nc1nc2c(ncn2COCCO)c(=O)[nH]1 [ACYCLOVIR] | 250 to 440 | – | – | – | – | – | – | – | – | – | – | > 440 | – |
| C#C[C@@]1(O)[C@@H](CO)O[C@@H](n2cnc3c(-c4ccc(F)cc4)ncnc32)[C@@H]1O | – | – | – | 223 | > 250 | – | 220 | – | – | – | – | – | – |
| C#C[C@@]1(O)[C@@H](CO)O[C@@H](n2cc(-c3ccco3)c3c(N)ncnc32)[C@@H]1O | – | – | – | 17 | 30 | – | 14 | – | – | – | – | – | – |
| C#C[C@@]1(O)[C@@H](CO)O[C@@H](n2cc(C(F)(F)F)c3c(N)ncnc32)[C@@H]1O | – | – | – | 0.36 | 0.11 | – | 0.75 | – | – | – | – | – | – |
| C#C[C@@]1(O)[C@@H](CO)O[C@@H](n2cnc3c(N)ncnc32)[C@@H]1O | 20 | 1.82 | ≥ 4 | – | – | 1.64 | – | ≥ 4 | > 4 | > 4 | > 4 | – | 0.7 to 0.73 |
| C#C[C@@]1(O)[C@@H](CO)O[C@@H](n2cnc3c(-c4ccc(Cl)cc4)ncnc32)[C@@H]1O | – | – | – | 124 | 225 | – | 170 | – | – | – | – | – | – |
| C#C[C@@]1(O)[C@@H](CO)O[C@@H](n2cc(Br)c3c(Cl)ccnc32)[C@@H]1O | ≥ 100 | 2.76 | 0.36 | 0.56 | 30 | 2.27 | 0.89 | 0.35 | > 100 | 5.83 | 6.67 | 0.35 | – |
| C#C[C@@]1(O)[C@@H](CO)O[C@@H](n2cc(I)c3c(N)ccnc32)[C@@H]1O | – | – | – | 0.31 | 0.044 | – | 0.18 | – | – | – | – | – | – |
| Nc1ccn(C[C@@H](CO)OCP(=O)(O)O)c(=O)n1 [CIDOFOVIR] | 250 to 300 | – | 1.59 | – | – | – | – | 1.45 | 1.2 | – | 1.5 | – | – |
| CC[C@@]1(O)[C@@H](CO)O[C@@H](n2cc(Cl)c3c(N)ncnc32)[C@@H]1O | 4 to 20 | 1.71 | 1.79 | 2.6 | 1.2 | 3.74 | 4.4 | > 4 | 0.63 | 1.27 | 2.1 | 3.41 | – |
| C#C[C@@]1(O)[C@@H](CO)O[C@@H](n2cnc3c(-c4ccc(C)cc4)ncnc32)[C@@H]1O | – | – | – | 154 | 205 | – | > 250 | – | – | – | – | – | – |
| Nc1nc2c(ncn2COC(CO)CO)c(=O)[nH]1 [GANCICLOVIR] | 100 to 350 | – | – | – | – | – | – | – | – | – | – | – | – |
| C#C[C@@]1(O)[C@@H](CO)O[C@@H](n2ccc3c(Cl)ccnc32)[C@@H]1O | 20 to 100 | > 100 | > 100 | 86 | 197 | > 100 | 135 | > 100 | > 100 | > 100 | > 100 | – | – |
| C#C[C@@]1(O)[C@@H](CO)O[C@@H](n2cnc3c(-c4ccc(OC)cc4)ncnc32)[C@@H]1O | – | – | – | > 250 | > 250 | – | > 250 | – | – | – | – | – | – |
| C#C[C@@]1(O)[C@@H](CO)O[C@@H](n2c(C(F)(F)F)cc3c(N)ncnc32)[C@@H]1O | – | – | – | > 250 | > 250 | – | > 250 | – | – | – | – | – | – |
| C#C[C@@]1(O)[C@@H](CO)O[C@@H](n2cnc3c(-c4ccccc4)ncnc32)[C@@H]1O | – | – | – | > 250 | > 250 | – | > 250 | – | – | – | – | – | – |
